Most compounds without a hit are left out; they make up all but 2.5% or so of the library.
PRMT1 FP inh – PRMT1 methyltransferase inhibitors, primary screen, biochemical, fluorescence polarization | Protein arginine N-methyltransferase 1 (Homo sapiens), Q99873 | hit rate 1.3% among 370,000 | AID 652257, 2013 | recombinant PRMT1, activity-based probe fluorescence polarization | inhibition, % at 2.79 µM;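 active = inhibition above about 21% made by adding two undisclosed values, limit read from the data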
Target sequence (Q99873 whole entry, looked up): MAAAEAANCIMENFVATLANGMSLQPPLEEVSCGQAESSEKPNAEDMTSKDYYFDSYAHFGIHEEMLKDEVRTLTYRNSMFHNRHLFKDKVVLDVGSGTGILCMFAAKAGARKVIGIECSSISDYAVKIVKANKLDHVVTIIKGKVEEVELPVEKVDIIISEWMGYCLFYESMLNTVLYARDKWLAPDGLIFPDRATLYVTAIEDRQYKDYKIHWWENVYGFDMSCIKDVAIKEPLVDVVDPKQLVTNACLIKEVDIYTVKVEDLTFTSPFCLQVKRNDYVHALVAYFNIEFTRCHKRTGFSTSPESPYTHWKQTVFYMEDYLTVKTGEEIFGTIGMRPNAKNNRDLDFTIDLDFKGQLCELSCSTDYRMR
TCR-CD3 inh – inhibitors of human TCR-CD3 interaction, primary screen, biochemical, fluorescence, TAMRA-labeled TCR probe | T-cell receptor (TCR) | inhibition, % at 9.4 µM | hit rate 0.37% among 360,000; in the data active = inhibition above about 19%;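 also: recombinant mutant TCR 2C K166C tagged with TAMRA read by polarization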
HTRA1 inh – HTRA1 serine protease inhibitors, primary screen, biochemical, fluorescence polarization, HTS; Q92743; inhibition, % at 5.96 µM; AID 504803, 2011; hit rate 0.5% among 340,000; recombinant HTRA1, FP-rhodamine activity-based probe; in the data active = inhibition above about 36%
ABHD4 inh – ABHD4 inhibitors, primary screen, biochemical, fluorescence polarization, mouse; (Lyso)-N-acylphosphatidylethanolamine lipase (Mus musculus), Q8VD66; purified mABHD4, FP-Rh probe fluorescence polarization; inhibition, % at 8.92 µM; hit rate 0.54% among 370,000; AID 720543, 2013;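 active = inhibition exceeding the mean over every tested compound plus 3 SD, cut at about 30% in these data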
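Test system: mouse ABHD4 enzyme, wild type. Reagent: FP-Rh fluorescent activity-based probe, added after compound pre-incubation. Timing: pre-incubation 45 min, probe exposure 60 min, at 25 °C. Technique: FP readout, ex 525 nm / em 598 nm. Benchmarks: high control S159A mutant with DMSO, low control median of compound wells.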
SIAE inh – human SIAE inhibitors, primary screen, biochemical, fluorescence polarization, FP-Rh probe, 1536-well HTS; SIAE FP-Rh probe binding; inhibition, % at 9.66 µM; hit rate 0.69% among 370,000;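 active = inhibition above a cutoff: mean of compounds within the control limits plus 3 SD of those, cut at about 17% in these data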
ABHD4 confirm – ABHD4 inhibitors, retest, confirmation, biochemical, fluorescence polarization, mouse. shares compounds with ABHD4 inh. purified mABHD4, FP-Rh probe fluorescence polarization. inhibition, % at 8.92 µM. hit rate 55% among 1,800. AID 720658, 2013;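 active = mean inhibition across replicates above the hit cutoff set in the primary screen, cut at about 30% in these data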
A number is an active result; ! = not active in a repeat.

Cc1cccc(C)c1NC(=O)C(c1ccccc1)N1CCN(c2ccc(C(F)(F)F)cn2)CC1 (stereo unspecified) was read as PRMT1 FP inh inactive, TCR-CD3 inh inactive, ABHD4 inh inactive and SIAE inh inactive.
Cc1ccc(S(=O)(=O)N2C[C@@H](C)[C@]3(C2)[C@H](O)[C@H](OC(=O)NCc2ccccc2F)C[C@H]2C(=O)N(c4ccccc4)C(=O)[C@H]23)cc1 was read as PRMT1 FP inh inactive, TCR-CD3 inh inactive, HTRA1 inh inactive, ABHD4 inh inactive and SIAE inh inactive.
`O=C1c2cccc3c(N4CCCCC4)ccc(c23)C(=O)N1c1ccccn1` gave PRMT1 FP inh inactive, TCR-CD3 inh inactive, HTRA1 inh inactive, ABHD4 inh inactive and SIAE inh inactive.
COc1ccccc1C(=O)N1CCN(C(=O)[C@H]2O[C@@H](n3ccc(N)nc3=O)[C@H](O)[C@@H]2O)CC1 was read as PRMT1 FP inh inactive, TCR-CD3 inh inactive, ABHD4 inh inactive and SIAE inh inactive.
Screening CCOC(=O)NC(=O)/C(C#N)=C\Nc1sccc1C(=O)OC returned PRMT1 FP inh 56.0, TCR-CD3 inh inactive, HTRA1 inh inactive, ABHD4 inh 62.5, SIAE inh inactive and ABHD4 confirm inactive.
O=C1CN(C(=O)CSc2ccccn2)c2ccccc2N1 was read as PRMT1 FP inh inactive, TCR-CD3 inh inactive, HTRA1 inh inactive, ABHD4 inh inactive and SIAE inh inactive.
For COc1ccccc1C(=O)NC(CCSC)C(=O)NCCCn1nc(C)cc1C (stereo unspecified) the results were PRMT1 FP inh inactive, TCR-CD3 inh inactive, HTRA1 inh inactive, ABHD4 inh inactive and SIAE inh inactive.
`O=S(=O)(O)c1cccc2cccc(Nc3ccccc3)c12` gave PRMT1 FP inh 25, TCR-CD3 inh inactive, HTRA1 inh inactive, ABHD4 inh 61, SIAE inh inactive and ABHD4 confirm inactive.
`CCOc1ccc2[nH]c3c(N4CCc5ccccc5C4)ncnc3c2c1` gave PRMT1 FP inh inactive, TCR-CD3 inh inactive, ABHD4 inh 35, SIAE inh inactive and ABHD4 confirm 53.
Screening COC(=O)c1ccc(Cn2ccc3ccc(-c4ccc5ccn(C(=O)c6cccc(OC)c6)c5c4)cc32)cc1 returned PRMT1 FP inh inactive, ABHD4 inh inactive and SIAE inh inactive.
CC(=O)c1sc(NC(=O)c2ccccc2F)nc1-c1ccccc1 was read as PRMT1 FP inh inactive, TCR-CD3 inh inactive, HTRA1 inh inactive, ABHD4 inh inactive and SIAE inh inactive.
`C=CCN=c1scc(C)n1/N=C/c1ccc(O)c(O)c1` gave PRMT1 FP inh inactive, TCR-CD3 inh inactive, HTRA1 inh inactive, ABHD4 inh 40, SIAE inh inactive and ABHD4 confirm inactive.
`CCOC(=O)C(=O)Nc1nc(-c2ccc3c(c2)CCN3C(=O)C2CC2)c(C)s1` gave PRMT1 FP inh inactive, TCR-CD3 inh inactive, HTRA1 inh inactive, ABHD4 inh 38.9, SIAE inh inactive and ABHD4 confirm inactive.
C[C@H]1[C@@H](OC(=O)Nc2cc(Cl)ccc2Cl)CC[C@@]23CCCN2C(=O)CCC[C@@H]13 was read as PRMT1 FP inh inactive, ABHD4 inh inactive and SIAE inh inactive.
Screening CCC(C)Nc1nc(-c2cccc(OC)c2O)nc2ccccc12 (stereo unspecified) returned PRMT1 FP inh inactive, TCR-CD3 inh inactive, HTRA1 inh inactive, ABHD4 inh 34, SIAE inh inactive and ABHD4 confirm 37.
Screening Cc1[nH]c2ccccc2c1CC#N returned PRMT1 FP inh inactive, TCR-CD3 inh inactive, HTRA1 inh inactive, ABHD4 inh inactive and SIAE inh inactive.
`NCCOc1ccc(C23CC4CC(CC(C4)C2)C3)cc1` gave PRMT1 FP inh inactive, TCR-CD3 inh inactive, HTRA1 inh inactive, ABHD4 inh 31.7, SIAE inh inactive and ABHD4 confirm 37.4.
For COc1ccc(OC)c2nc(-c3ccc4c(c3)OCO4)ccc12 the results were PRMT1 FP inh inactive, TCR-CD3 inh inactive, HTRA1 inh inactive, ABHD4 inh inactive and SIAE inh inactive.
CCN(CC)S(=O)(=O)c1ccc(N/N=C/c2ccccc2OCC(=O)O)c([N+](=O)[O-])c1 was read as PRMT1 FP inh inactive, TCR-CD3 inh inactive, HTRA1 inh inactive, ABHD4 inh 35, SIAE inh inactive and ABHD4 confirm 44.
Screening O=C1C=C(Nc2ccc(O)cc2)CC(c2ccco2)C1 (stereo unspecified) returned PRMT1 FP inh inactive, TCR-CD3 inh inactive, HTRA1 inh inactive, ABHD4 inh 43.9, SIAE inh inactive and ABHD4 confirm inactive.
Cc1c(CCOC(=O)C2C3CC4CC(C3)CC2C4)sc[n+]1CC(=O)c1ccc(Br)cc1 (stereo unspecified) was read as PRMT1 FP inh inactive, TCR-CD3 inh inactive, HTRA1 inh inactive, ABHD4 inh 32!, SIAE inh inactive and ABHD4 confirm 36.
Screening CCC(C(=O)OCc1csc(CC(=O)Nc2ccccc2C)n1)c1ccccc1 (stereo unspecified) returned PRMT1 FP inh inactive, TCR-CD3 inh inactive, HTRA1 inh inactive, ABHD4 inh 30, SIAE inh inactive and ABHD4 confirm inactive.
`COc1ccc(COC[B-](F)(F)F)cc1` gave PRMT1 FP inh inactive, TCR-CD3 inh inactive, HTRA1 inh inactive, ABHD4 inh 44, SIAE inh inactive and ABHD4 confirm inactive.
COc1ccccc1OCC(=O)Nc1sc2c(c1C(=O)NCC1CCCO1)CCC2 (stereo unspecified) was read as PRMT1 FP inh inactive, TCR-CD3 inh inactive, HTRA1 inh inactive, ABHD4 inh inactive and SIAE inh inactive.
`Cc1cc(C(=O)O)ccc1-c1ccc(/C=C2\NC(=O)N(Cc3ccc(F)cc3)C2=O)o1` gave PRMT1 FP inh inactive, TCR-CD3 inh inactive, HTRA1 inh inactive, ABHD4 inh 30, SIAE inh inactive and ABHD4 confirm 78.
Cc1nn(Cc2ccccc2)c2c1C(c1cccc(Cl)c1)C(C#N)=C(N)O2 (stereo unspecified) was read as PRMT1 FP inh inactive, TCR-CD3 inh inactive, HTRA1 inh inactive, ABHD4 inh 54, SIAE inh inactive and ABHD4 confirm 41.
`COc1ccccc1NS(=O)(=O)c1ccc(N/N=C/c2ccccc2OCC(=O)O)c([N+](=O)[O-])c1` gave PRMT1 FP inh inactive, TCR-CD3 inh inactive, HTRA1 inh inactive, ABHD4 inh 60, SIAE inh inactive and ABHD4 confirm 61.
`Cc1ccc(S(=O)(=O)N(C)C)cc1NC(=O)C(C)OC(=O)c1cc[n+]([O-])cc1` (stereo unspecified) gave PRMT1 FP inh inactive, TCR-CD3 inh inactive, HTRA1 inh inactive, ABHD4 inh inactive and SIAE inh inactive.
`CN(C(=O)Cn1cnc2ccccc2c1=O)C1CCS(=O)(=O)C1` (stereo unspecified) gave PRMT1 FP inh inactive, TCR-CD3 inh inactive, HTRA1 inh inactive, ABHD4 inh 49.7, SIAE inh inactive and ABHD4 confirm inactive.
`CSc1cc(C)c(OCC(=O)Nc2c(C)nn(C)c2C)c(C)c1` gave PRMT1 FP inh inactive, TCR-CD3 inh inactive, HTRA1 inh inactive, ABHD4 inh inactive and SIAE inh inactive.
